# Laboratory results reported in ChEMBL document CHEMBL1123045, “Synthesis of high specific activity [75Br]- and [77Br]bromperidol and tissue distribution studies in the rat” (J Med Chem, 1985).
# Experiments:
# Rattus norvegicus [1] = experiment: Distribution in rat kidney, 4 hr after intravenous administration, injected dose/gm; type: ADME, organism-based; details: in vivo
# Summary of the method: (§1)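 [77Br]Bromperidol at high specific activity (50-100 µCi in 0.1 mL 0.9% NaCl, pH 3) given into the femoral vein of 300-320-g female Sprague-Dawley rats under light ether anesthesia. At each time point, groups of five were decapitated after cardiac-puncture blood sampling. Organs were dissected, blotted, weighed and gamma-counted against an injectate standard. Values are % injected dose/g, mean ± SD, n=5.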
# Rattus norvegicus [2] = experiment: Distribution in rat fat 6 hr after intravenous administration, injected dose/gm; type: ADME, organism-based, Adipose tissue; details: in vivo; summary of the method: as §1
# Rattus norvegicus [3] = experiment: Distribution in rat pancreas 5 min after intravenous administration, injected dose/gm; type: ADME, organism-based; details: in vivo
# Summary of the method: (§2)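 Female Sprague-Dawley rats (300-320 g) under light ether anesthesia received a single injection of [77Br]-labeled tracer (50-100 µCi in 0.1 mL 0.9% NaCl, pH 3) into the femoral vein. Groups of five were decapitated at set times after a cardiac-puncture blood sample. Organs were dissected, blotted and weighed, and counted in a NaI(Tl) well γ-counter. Values are %ID/g against an injectate standard, mean ± SD (n=5).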
# Rattus norvegicus [4] = experiment: Distribution in brain of rat, 2 hr after intravenous administered, injected dose/gm; type: ADME, organism-based; details: in vivo; summary of the method: as §1
# Rattus norvegicus [5] = experiment: Distribution in rat pancreas 30 min after intravenous administration, injected dose/gm; type: ADME, organism-based; details: in vivo, 0.5 h; summary of the method: as §2
# Rattus norvegicus [6] = experiment: Distribution in rat lungs 15 min after intravenous administration, injected dose/gm; type: ADME, organism-based, Lung; details: in vivo, 0.25 h; summary of the method: as §2
# Rattus norvegicus [7] = experiment: Distribution in rat pancreas 4 hr after intravenous administration, injected dose/gm; type: ADME, organism-based; details: in vivo; summary of the method: as §2
# Rattus norvegicus [8] = experiment: Distribution in rat intestine 8 hr after intravenous administration, injected dose/gm; type: ADME, organism-based; details: in vivo; summary of the method: as §1
# Rattus norvegicus [9] = experiment: Distribution in rat fat 1 hr after intravenous administration, injected dose/gm; type: ADME, organism-based, Adipose tissue; details: in vivo; summary of the method: as §1
# Rattus norvegicus [10] = experiment: Distribution in rat skin 4 hr after intravenous administration, injected dose/gm; type: ADME, organism-based; details: in vivo; summary of the method: as §2
# Rattus norvegicus [11] = experiment: Distribution in brain of rat, 8 hr after intravenous administered, injected dose/gm; type: ADME, organism-based; details: in vivo; summary of the method: as §1
# Rattus norvegicus [12] = experiment: Distribution in rat fat 8 hr after intravenous administration, injected dose/gm; type: ADME, organism-based, Adipose tissue; details: in vivo; summary of the method: as §1
# Rattus norvegicus [13] = experiment: Distribution in rat uterus 15 min after intravenous administration, injected dose/gm; type: ADME, organism-based; details: in vivo, 0.25 h; summary of the method: as §2
# Rattus norvegicus [14] = experiment: Distribution in rat fat 15 min after intravenous administration, injected dose/gm; type: ADME, organism-based, Adipose tissue; details: in vivo, 0.25 h; summary of the method: as §1
# Rattus norvegicus [15] = experiment: Distribution in brain of rat, 4 hr after intravenous administered, injected dose/gm; type: ADME, organism-based; details: in vivo; summary of the method: as §1
# Rattus norvegicus [16] = experiment: Distribution in rat spleen 4 hr after intravenous administration, injected dose/gm; type: ADME, organism-based; details: in vivo; summary of the method: as §2
# Rattus norvegicus [17] = experiment: Distribution in rat intestine 4 hr after intravenous administration, injected dose/gm; type: ADME, organism-based; details: in vivo; summary of the method: as §1
# Rattus norvegicus [18] = experiment: Distribution in blood of rat, 8 hr after intravenous administration, injected dose/gm; type: ADME, organism-based; details: in vivo; summary of the method: as §1
# Rattus norvegicus [19] = experiment: Distribution in rat lungs 2 hr after intravenous administration, injected dose/gm; type: ADME, organism-based, Lung; details: in vivo; summary of the method: as §2
# Rattus norvegicus [20] = experiment: Distribution in brain of rat, 30 min after intravenous administered, injected dose/gm; type: ADME, organism-based; details: in vivo, 0.5 h; summary of the method: as §1
# Rattus norvegicus [21] = experiment: Distribution in rat spleen 5 min after intravenous administration, injected dose/gm; type: ADME, organism-based; details: in vivo; summary of the method: as §2
# Rattus norvegicus [22] = experiment: Distribution in rat intestine 5 min after intravenous administration, injected dose/gm; type: ADME, organism-based; details: in vivo; summary of the method: as §1
# Rattus norvegicus [23] = experiment: Distribution in rat heart 1 hr after intravenous administration, injected dose/gm; type: ADME, organism-based; details: in vivo; summary of the method: as §1
# Rattus norvegicus [24] = experiment: Distribution in rat spleen 2 hr after intravenous administration, injected dose/gm; type: ADME, organism-based; details: in vivo; summary of the method: as §2
# Rattus norvegicus [25] = experiment: Distribution in rat heart 5 min after intravenous administration, injected dose/gm; type: ADME, organism-based; details: in vivo; summary of the method: as §1
# Rattus norvegicus [26] = experiment: Distribution in rat skin 1 hr after intravenous administration, injected dose/gm; type: ADME, organism-based; details: in vivo; summary of the method: as §2
# Rattus norvegicus [27] = experiment: Distribution in rat spleen 15 min after intravenous administration, injected dose/gm; type: ADME, organism-based; details: in vivo, 0.25 h; summary of the method: as §2
# Rattus norvegicus [28] = experiment: Distribution in blood of rat, 15 min after intravenous administration, injected dose/gm; type: ADME, organism-based; details: in vivo, 0.25 h; summary of the method: as §1
# Rattus norvegicus [29] = experiment: Distribution in blood of rat, 1 hr after intravenous administration, injected dose/gm; type: ADME, organism-based; details: in vivo; summary of the method: as §1
# Rattus norvegicus [30] = experiment: Distribution in rat intestine 6 hr after intravenous administration, injected dose/gm; type: ADME, organism-based; details: in vivo; summary of the method: as §1
# Rattus norvegicus [31] = experiment: Distribution in rat liver 2 hr after intravenous administration, injected dose/gm; type: ADME, organism-based; details: in vivo; summary of the method: as §1
# Rattus norvegicus [32] = experiment: Distribution in rat muscle 4 hr after intravenous administration, injected dose/gm; type: ADME, organism-based, Muscle tissue; details: in vivo; summary of the method: as §2
# Rattus norvegicus [33] = experiment: Distribution in rat heart 4 hr after intravenous administration, injected dose/gm; type: ADME, organism-based; details: in vivo; summary of the method: as §1
# Rattus norvegicus [34] = experiment: Distribution in rat liver 5 min after intravenous administration, injected dose/gm; type: ADME, organism-based; details: in vivo; summary of the method: as §2
# Rattus norvegicus [35] = experiment: Distribution in rat intestine 1 hr after intravenous administration, injected dose/gm; type: ADME, organism-based; details: in vivo; summary of the method: as §1
# Rattus norvegicus [36] = experiment: Distribution in blood of rat, 4 hr after intravenous administration, injected dose/gm; type: ADME, organism-based; details: in vivo; summary of the method: as §1
# Rattus norvegicus [37] = experiment: Distribution in rat skin 2 hr after intravenous administration, injected dose/gm; type: ADME, organism-based; details: in vivo; summary of the method: as §2
# Rattus norvegicus [38] = experiment: Distribution in rat lungs 30 min after intravenous administration, injected dose/gm; type: ADME, organism-based, Lung; details: in vivo, 0.5 h; summary of the method: as §2
# Rattus norvegicus [39] = experiment: Distribution in rat uterus 4 hr after intravenous administration, injected dose/gm; type: ADME, organism-based; details: in vivo; summary of the method: as §2
# Rattus norvegicus [40] = experiment: Distribution in rat fat 4 hr after intravenous administration, injected dose/gm; type: ADME, organism-based, Adipose tissue; details: in vivo; summary of the method: as §1
# Rattus norvegicus [41] = experiment: Distribution in rat muscle 6 hr after intravenous administration, injected dose/gm; type: ADME, organism-based, Muscle tissue; details: in vivo; summary of the method: as §2
# Rattus norvegicus [42] = experiment: Distribution in rat uterus 6 hr after intravenous administration, injected dose/gm; type: ADME, organism-based; details: in vivo; summary of the method: as §2
# Rattus norvegicus [43] = experiment: Distribution in blood of rat 5 min after intravenous administration, injected dose/gm; type: ADME, organism-based; details: in vivo; summary of the method: as §1
# Rattus norvegicus [44] = experiment: Distribution in rat lungs 4 hr after intravenous administration, injected dose/gm; type: ADME, organism-based, Lung; details: in vivo; summary of the method: as §2
# Rattus norvegicus [45] = experiment: Distribution in rat liver 1 hr after intravenous administration, injected dose/gm; type: ADME, organism-based; details: in vivo; summary of the method: as §1
# Rattus norvegicus [46] = experiment: Distribution in rat spleen 6 hr after intravenous administration, injected dose/gm; type: ADME, organism-based; details: in vivo; summary of the method: as §2
# Rattus norvegicus [47] = experiment: Distribution in blood of rat, 2 hr after intravenous administration, injected dose/gm; type: ADME, organism-based; details: in vivo; summary of the method: as §1
# Rattus norvegicus [48] = experiment: Distribution in rat liver 30 min after intravenous administration, injected dose/gm; type: ADME, organism-based; details: in vivo, 0.5 h; summary of the method: as §2
# Rattus norvegicus [49] = experiment: Distribution in rat pancreas 6 hr after intravenous administration, injected dose/gm; type: ADME, organism-based; details: in vivo; summary of the method: as §2
# Rattus norvegicus [50] = experiment: Distribution in rat intestine 2 hr after intravenous administration, injected dose/gm; type: ADME, organism-based; details: in vivo; summary of the method: as §1
compound,measurement,setting,value
O=C(CCCN1CCC(O)(c2ccc(Br)cc2)CC1)c1ccc(F)cc1 [BROMPERIDOL],Distribution,Rattus norvegicus [1],1.95%
same,Distribution,Rattus norvegicus [2],0.19%
same,Distribution,Rattus norvegicus [3],3.16%
same,Distribution,Rattus norvegicus [4],1.85%
same,Distribution,Rattus norvegicus [5],5.2%
same,Distribution,Rattus norvegicus [6],6.29%
same,Distribution,Rattus norvegicus [7],3.51%
same,Distribution,Rattus norvegicus [8],0.85%
same,Distribution,Rattus norvegicus [9],0.22%
same,Distribution,Rattus norvegicus [10],0.14%
same,Distribution,Rattus norvegicus [11],1.29%
same,Distribution,Rattus norvegicus [12],0.18%
same,Distribution,Rattus norvegicus [13],2.24%
same,Distribution,Rattus norvegicus [14],0.16%
same,Distribution,Rattus norvegicus [15],1.61%
same,Distribution,Rattus norvegicus [16],1.92%
same,Distribution,Rattus norvegicus [17],0.76%
same,Distribution,Rattus norvegicus [18],0.02%
same,Distribution,Rattus norvegicus [19],2.1%
same,Distribution,Rattus norvegicus [20],2.82%
same,Distribution,Rattus norvegicus [21],3.02%
same,Distribution,Rattus norvegicus [22],0.39%
same,Distribution,Rattus norvegicus [23],0.55%
same,Distribution,Rattus norvegicus [24],2.69%
same,Distribution,Rattus norvegicus [25],2.29%
same,Distribution,Rattus norvegicus [26],0.2%
same,Distribution,Rattus norvegicus [27],3.29%
same,Distribution,Rattus norvegicus [28],0.11%
same,Distribution,Rattus norvegicus [29],0.06%
same,Distribution,Rattus norvegicus [30],0.98%
same,Distribution,Rattus norvegicus [31],3.16%
same,Distribution,Rattus norvegicus [32],0.12%
same,Distribution,Rattus norvegicus [33],0.36%
same,Distribution,Rattus norvegicus [34],1.03%
same,Distribution,Rattus norvegicus [35],0.89%
same,Distribution,Rattus norvegicus [36],0.06%
same,Distribution,Rattus norvegicus [37],0.17%
same,Distribution,Rattus norvegicus [38],5.8%
same,Distribution,Rattus norvegicus [39],1.07%
same,Distribution,Rattus norvegicus [40],0.15%
same,Distribution,Rattus norvegicus [41],0.13%
same,Distribution,Rattus norvegicus [42],1.2%
same,Distribution,Rattus norvegicus [43],0.12%
same,Distribution,Rattus norvegicus [44],1.59%
same,Distribution,Rattus norvegicus [45],2.99%
same,Distribution,Rattus norvegicus [46],1.76%
same,Distribution,Rattus norvegicus [47],0.05%
same,Distribution,Rattus norvegicus [48],2.5%
same,Distribution,Rattus norvegicus [49],2.83%
same,Distribution,Rattus norvegicus [50],0.82%
